Reference: ChEMBL document CHEMBL4184319, “Fluorescent-Labeled Selective Adenosine A2B Receptor Antagonist Enables Competition Binding Assay by Flow Cytometry” (J Med Chem, 2018)
pIC50, pKd, pKi: −log10 of the molar value.

How the values were obtained:
[1] = target: T1, Adenosine receptor A1 (Rattus norvegicus, UniProt P25099); assay: Displacement of [3H]CCPA from adenosine A1 receptor in rat brain cortical membranes after 90 mins by liquid scintillation counting method; format: cell membranes
T1 sequence (P25099 whole entry): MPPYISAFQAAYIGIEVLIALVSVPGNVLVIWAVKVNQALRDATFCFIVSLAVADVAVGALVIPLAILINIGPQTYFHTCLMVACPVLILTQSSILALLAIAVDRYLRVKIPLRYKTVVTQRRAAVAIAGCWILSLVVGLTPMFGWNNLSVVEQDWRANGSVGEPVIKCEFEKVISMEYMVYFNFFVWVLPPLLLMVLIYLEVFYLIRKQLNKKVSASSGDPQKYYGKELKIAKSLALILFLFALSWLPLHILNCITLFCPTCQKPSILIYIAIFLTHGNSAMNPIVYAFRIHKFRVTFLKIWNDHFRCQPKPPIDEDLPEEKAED
How it was run: (§1)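 [³H]CCPA (1 nM) used with rat brain cortical or human A1-CHO membranes, 90 min at rt. Membranes pre-incubated 10-15 min with ADA 0.12 IU/mL. Nonspecific binding defined with 10 µM CADO. Compounds dissolved in DMSO, 2.5 % final. Filtration on GF/B filters with ice-cold Tris-HCl washes, then scintillation counting. Curves used 6-7 concentrations spanning 3 log units. At least three experiments, in duplicate (human) or triplicate (rat).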

[2] = species: Homo sapiens; assay: Selectivity ratio of Ki for recombinant human adenosine A2A receptor expressed in HEK cell membranes to Ki for recombinant human adenosine A2B receptor expressed in CHO cell membranes; format: cell-based
[3] = target: T2, Adenosine receptor A1 (Homo sapiens, UniProt P30542); assay: Displacement of [3H]CCPA from recombinant human adenosine A1 receptor expressed in CHO cell membranes after 90 mins by liquid scintillation counting method; how it was run: as §1
T2 sequence (P30542 whole entry): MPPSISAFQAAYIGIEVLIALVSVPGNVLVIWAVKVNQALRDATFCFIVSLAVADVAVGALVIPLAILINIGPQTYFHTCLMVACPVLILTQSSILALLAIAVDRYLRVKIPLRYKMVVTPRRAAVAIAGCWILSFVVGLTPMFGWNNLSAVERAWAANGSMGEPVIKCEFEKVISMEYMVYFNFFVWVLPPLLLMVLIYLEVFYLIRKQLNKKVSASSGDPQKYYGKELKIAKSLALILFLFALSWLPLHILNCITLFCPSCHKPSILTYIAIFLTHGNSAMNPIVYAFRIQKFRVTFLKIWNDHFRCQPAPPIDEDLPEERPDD

[4] = Selectivity ratio of Ki for adenosine A2A receptor in rat brain striatal membranes to Ki for recombinant human adenosine A2B receptor expressed in CHO cell membranes; format: cell-based
[5] = target: Adenosine receptor A2a (Homo sapiens, UniProt P29274); assay: Displacement of [3H]MSX-2 from recombinant human adenosine A2A receptor expressed in HEK cell membranes after 30 mins by liquid scintillation counting method
Chain of Adenosine receptor A2a (Homo sapiens, UniProt P29274) (P29274 whole entry): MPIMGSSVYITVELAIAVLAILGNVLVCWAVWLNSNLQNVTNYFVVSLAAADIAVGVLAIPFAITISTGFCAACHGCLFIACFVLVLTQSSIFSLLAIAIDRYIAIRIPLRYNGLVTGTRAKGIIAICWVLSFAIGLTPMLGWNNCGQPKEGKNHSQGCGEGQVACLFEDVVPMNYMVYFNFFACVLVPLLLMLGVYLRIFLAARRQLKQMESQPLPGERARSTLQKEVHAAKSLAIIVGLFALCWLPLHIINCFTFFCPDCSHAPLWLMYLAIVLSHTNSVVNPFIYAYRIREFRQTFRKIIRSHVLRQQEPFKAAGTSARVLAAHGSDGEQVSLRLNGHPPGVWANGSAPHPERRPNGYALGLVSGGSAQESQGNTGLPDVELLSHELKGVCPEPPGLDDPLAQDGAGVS
How it was run: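 [³H]MSX-2 (1 nM) used with rat striatal or human A2A-HEK membranes, 30 min at rt. Membranes pre-incubated 10-15 min with ADA 0.12 IU/mL. Nonspecific binding defined with 10 µM CGS15943. DMSO 2.5 % final. GF/B filtration, then scintillation counting. Curves used 6-7 concentrations over 3 log units. At least three experiments, in duplicate (human) or triplicate (rat).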

[6] = target: T3, Adenosine receptor A2b (Homo sapiens, UniProt P29275); assay: Displacement of [3H]PSB-603 from recombinant human adenosine A2B receptor expressed in CHO cell membranes after 75 mins by liquid scintillation counting method
T3 sequence (P29275 whole entry): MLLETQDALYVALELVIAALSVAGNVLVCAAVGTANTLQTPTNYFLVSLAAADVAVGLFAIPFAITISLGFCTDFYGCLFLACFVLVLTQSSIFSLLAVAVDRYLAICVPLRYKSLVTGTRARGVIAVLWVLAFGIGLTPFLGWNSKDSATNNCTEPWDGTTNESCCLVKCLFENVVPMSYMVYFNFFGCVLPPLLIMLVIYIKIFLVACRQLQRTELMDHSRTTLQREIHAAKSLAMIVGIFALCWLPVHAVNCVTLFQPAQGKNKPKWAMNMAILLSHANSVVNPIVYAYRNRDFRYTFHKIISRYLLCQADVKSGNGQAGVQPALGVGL
How it was run: (§2)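 [³H]PSB-603 (0.3 nM) used with CHO membranes expressing human, mouse or rat A2BAR, 75 min at rt. Membranes pre-incubated 10-15 min with ADA 0.12 IU/mL. Nonspecific binding defined with 10 µM DPCPX. DMSO 2.5 % final. Filtration on GF/B with ice-cold 50 mM Tris-HCl pH 7.4 containing 0.1 % BSA, then scintillation counting. Curves used 6-7 concentrations over 3 log units. At least three experiments.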

[7] = target: Adenosine receptor A2a (Rattus norvegicus, UniProt P30543); assay: Displacement of [3H]MSX-2 from adenosine A2A receptor in rat brain striatal membranes after 30 mins by liquid scintillation counting method; format: cell membranes, Striatum, Membrane
Chain of Adenosine receptor A2a (Rattus norvegicus, UniProt P30543) (P30543 whole entry): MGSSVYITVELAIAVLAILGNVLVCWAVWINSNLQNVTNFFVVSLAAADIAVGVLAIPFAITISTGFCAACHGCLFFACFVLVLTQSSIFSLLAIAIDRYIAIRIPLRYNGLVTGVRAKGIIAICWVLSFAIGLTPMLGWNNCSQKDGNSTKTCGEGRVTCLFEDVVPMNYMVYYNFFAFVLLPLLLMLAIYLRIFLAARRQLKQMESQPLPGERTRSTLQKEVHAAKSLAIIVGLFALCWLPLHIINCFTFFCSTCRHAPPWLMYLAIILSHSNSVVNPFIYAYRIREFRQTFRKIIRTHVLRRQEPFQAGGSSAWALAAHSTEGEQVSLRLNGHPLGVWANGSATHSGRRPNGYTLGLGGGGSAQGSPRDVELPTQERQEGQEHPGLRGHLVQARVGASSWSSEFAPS
How it was run: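 [³H]MSX-2 (1 nM) used with rat striatal or human A2A-HEK membranes, 30 min at rt. Membranes pre-incubated 10-15 min with ADA 0.12 IU/mL. DMSO 2.5 % final. GF/B filtration, then scintillation counting. Curves used 6-7 concentrations over 3 log units. At least three experiments, in duplicate (human) or triplicate (rat).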

[8] = target: T4, Adenosine receptor A3 (Homo sapiens, UniProt P0DMS8); assay: Displacement of [3H]PSB-11 from recombinant human adenosine A3 receptor expressed in CHO cell membranes after 45 mins by liquid scintillation counting method
T4 sequence (P0DMS8 whole entry): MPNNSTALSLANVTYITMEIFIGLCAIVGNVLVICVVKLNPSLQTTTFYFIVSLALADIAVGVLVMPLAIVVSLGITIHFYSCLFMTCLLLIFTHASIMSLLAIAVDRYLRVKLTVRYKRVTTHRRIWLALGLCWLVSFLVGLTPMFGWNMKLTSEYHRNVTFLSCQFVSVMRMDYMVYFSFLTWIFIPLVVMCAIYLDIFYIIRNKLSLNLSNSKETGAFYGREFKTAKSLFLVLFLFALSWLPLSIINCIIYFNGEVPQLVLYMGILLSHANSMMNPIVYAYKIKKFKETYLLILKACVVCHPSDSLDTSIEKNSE
How it was run: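 Human A3-CHO membranes incubated with [³H]PSB-11 (1 nM) for 45 min at rt, after 10-15 min pre-incubation with ADA 0.12 IU/mL. Nonspecific binding defined with 100 µM R-PIA. DMSO 2.5 % final. GF/B filtration, then scintillation counting. Curves used 6-7 concentrations over 3 log units. At least three experiments in duplicate.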

[9] = target: T1, Adenosine receptor A1; assay: Displacement of [3H]-ADAC from adenosine A1 receptor in rat cerebral cortex membranes after 120 mins by filter binding method; format: cell membranes, Membrane
[10] = target: T5, Adenosine receptor A2b (Mus musculus, UniProt Q60614); assay: Displacement of [3H]PSB-603 from recombinant mouse adenosine A2B receptor expressed in CHO cell membranes after 75 mins by liquid scintillation counting method; how it was run: as §2
T5 sequence (Q60614 whole entry): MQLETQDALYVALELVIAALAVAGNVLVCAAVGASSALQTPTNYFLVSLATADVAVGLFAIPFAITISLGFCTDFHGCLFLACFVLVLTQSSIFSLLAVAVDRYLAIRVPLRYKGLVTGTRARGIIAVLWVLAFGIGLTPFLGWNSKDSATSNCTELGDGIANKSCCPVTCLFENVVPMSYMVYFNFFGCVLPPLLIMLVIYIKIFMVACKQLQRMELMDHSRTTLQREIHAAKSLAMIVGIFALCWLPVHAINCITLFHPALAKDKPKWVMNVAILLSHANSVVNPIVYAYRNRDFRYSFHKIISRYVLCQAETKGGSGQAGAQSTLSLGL

[11] = target: T3, Adenosine receptor A2b; assay: Displacement of PSB-12105 from recombinant human adenosine A2B receptor expressed in CHO cell membranes preincubated for 30 mins followed by PSB-12105 addition measured after 20 mins by flow cytometric method; format: cell-based
How it was run: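 Live CHO-hA2B cells were pre-treated with ADA (2 U/mL, 2 h, 37°C), detached with 5 mM EDTA, and resuspended in HBSS with 2 U/mL ADA at 2.5×10^5 cells/well in 96-well format. Antagonists pre-incubated 30 min at 37°C, then fluorescent ligand (100 nM) added for 20 min at 37°C. 3-5 independent experiments in duplicate.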

[12] = target: T3, Adenosine receptor A2b; assay: Antagonist activity at recombinant human adenosine A2B receptor expressed in CHO cell membranes assessed as inhibition of NECA-induced cAMP accumulation preincubated for 1 hr followed by NECA induction measured after 5 mins in presence of [3H]cAMP and bovine cAMP-binding protein by liquid scintillation counting method; format: functional
How it was run: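 CHO cells stably expressing human A2BAR, pre-incubated with antagonist dilutions for 1 h at 37°C, then stimulated with NECA (10 µM final) for 5 min at 37°C. Reaction stopped with hot (90 °C) lysis solution (4 mM EDTA, 0.01 % Triton X100). cAMP quantified by radioactive competition with [³H]cAMP and bovine adrenal cAMP-binding protein. Response expressed as % of NECA response without antagonist. Means ± SEM, three independent experiments in duplicate.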

[13] = species: Homo sapiens; assay: Selectivity ratio of Ki for recombinant human adenosine A3 receptor expressed in CHO cell membranes to Ki for recombinant human adenosine A2B receptor expressed in CHO cell membranes; format: cell-based
[14] = target: T2, Adenosine receptor A1; assay: Displacement of [3H]DPCPX from recombinant human adenosine A1 receptor expressed in CHO cell membranes after 60 mins by scintillation counting method
[15] = target: T6, Adenosine receptor A1 (Homo sapiens) (UniProt P30542); assay: Antagonist activity at recombinant human adenosine A1 receptor expressed in CHO cell membranes assessed as inhibition of NECA-induced cAMP accumulation; format: functional, cell-based
T6 sequence (whole entry): T2 sequence (P30542 whole entry)

| SMILES | pKi [1] | Ratio Ki [4] | pKi [6] | pKi [7] | pKi [8] | also measured |
| --- | --- | --- | --- | --- | --- | --- |
| CCCn1c(=O)[nH]c2nc(-c3ccc(OCC(=O)NCCCCCC4=C5C(C)=CC(C)=[N+]5[B-](F)(F)n5c(C)cc(C)c54)cc3)[nH]c2c1=O | 7.11 | 81 | 8.23 | 6.32 | 5.34 | Ratio Ki [2]: 9.9; pKi [3]: 6.15; pKi [5]: 7.23 |
| O=C(Cc1ccc(NC(=O)Cc2ccc(Nc3ncnc4c3ncn4[C@@H]3O[C@H](CO)[C@@H](O)[C@H]3O)cc2)cc1)NCCNc1ccc([N+](=O)[O-])c2nonc12 |  |  |  |  |  | pKi [9]: 8.37 |
| Cn1c(=O)c2c(ncn2C)n(C)c1=O [CAFFEINE] |  |  |  |  |  | pKi [10]: 4.64 |
| CCCn1c(=O)[nH]c2nc(-c3ccc(OCC(=O)NCCCCCCCCCCC4=C5C(C)=CC(C)=[N+]5[B-](F)(F)n5c(C)cc(C)c54)cc3)[nH]c2c1=O | 6.64 | > 150 | 8.11 | < 5.00 | ≤ 5.00 | Ratio Ki [2]: > 150; pKi [3]: < 5.00; pKi [5]: 5.80 |
| CCCN1C(=O)N=C2N=C(c3ccc(S(=O)(=O)N4CCN(Cc5ccccc5)CC4)cc3)N=C2C1=O |  |  |  |  |  | pIC50 [11]: 7.63 |
| CCCn1c(=O)[nH]c2nc(-c3ccc(OCC(=O)NCCCCC4=C5C(C)=CC(C)=[N+]5[B-](F)(F)n5c(C)cc(C)c54)cc3)[nH]c2c1=O | 6.75 | 64 | 7.61 | 5.80 | 6.14 |  |
| CCCn1c(=O)[nH]c2nc(-c3ccc(OCC(=O)NCc4ccccc4)cc3)[nH]c2c1=O | 7.57 | > 150 | 8.15 | < 5.00 | 6.58 | pIC50 [12]: 6.87; Ratio Ki [13]: 38 |
| CCCn1c(=O)[nH]c2nc(-c3ccc(OCC(=O)NCCCCc4ccccc4)cc3)[nH]c2c1=O | 7.53 | > 150 | 8.48 | 6.30 | 5.85 |  |
| O=C(Cc1ccc(NC(=O)Cc2ccc(Nc3ncnc4c3ncn4[C@@H]3O[C@H](CO)[C@@H](O)[C@H]3O)cc2)cc1)NCCNC(=S)Nc1ccc(-c2c3ccc(=O)cc-3oc3cc(O)ccc23)c(C(=O)O)c1 |  |  |  |  |  | pKi [9]: 8.15 |
| CCCn1c(=O)c2[nH]c(-c3ccc(OCC(=O)NCCNC(=O)CCCCCNC(=O)COc4ccc(/C=C/C5=[N+]6C(=Cc7ccc(-c8cccs8)n7[B-]6(F)F)C=C5)cc4)cc3)nc2n(CCC)c1=O |  |  |  |  |  | pKd [14]: 6.82; Kb [15]: 209 nM |
| CCCn1c(=O)[nH]c2nc(-c3ccc(OCC(=O)NCCCC4=C5C(C)=CC(C)=[N+]5[B-](F)(F)n5c(C)cc(C)c54)cc3)[nH]c2c1=O | 6.77 | > 150 | 7.94 | 5.67 | 6.04 |  |
| CCCn1c(=O)[nH]c2nc(-c3ccc(OCC(=O)NCCc4ccccc4)cc3)[nH]c2c1=O | 8.11 | > 150 | 8.13 | < 5.00 | < 5.00 | pIC50 [12]: 6.85 |
| CCCN1C(=O)N=C2N=C(c3ccc(S(=O)(=O)N4CCN(Cc5ccc(Cl)cc5)CC4)cc3)N=C2C1=O |  |  |  |  |  | pIC50 [11]: 8.97 |
| CCCn1c(=O)[nH]c2nc(-c3ccc(OCC(=O)NCCCc4ccccc4)cc3)[nH]c2c1=O | 7.45 | > 150 | 7.55 | < 5.00 | 5.52 | pIC50 [12]: 6.76 |
